ChEMBL document CHEMBL4425095, “Novel Cephalosporins Selectively Active on Nonreplicating Mycobacterium tuberculosis” (J Med Chem, 2016)
≈ marks a conversion by molar mass, not a printed value. Calls of active or inactive are those of the source. No cut-off for these calls is given here.

What was measured:
[1] = tested on: Mycobacterium tuberculosis; test: Potentiation of meropenem-induced bactericidal activity against wild-type replicating Mycobacterium tuberculosis H37Rv assessed as decrease in MIC90 relative to control; type: functional
[2] = Cytotoxicity against human HepG2 cells assessed as reduction in cell viability after 2 days by Celltiter-Glo reagent based assay; conditions: read-out: LD50
Method in brief: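 HepG2 cells in DMEM with 10% FBS, pyruvate, glutamine and nonessential amino acids. Seeded at 3000 cells/well and exposed 2 days to compound or vehicle (≤1% DMSO final). Reported as LD50.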

[3] = Stability in pH 5 non-replicating medium containing 0.5 mM NaNO2 assessed as parent compound remaining at 5 to 50 ug/ml at 37 degC measured every 12 hrs up to 144 hrs by LC-MS analysis; type: physicochemical; conditions: buffer
Method in brief: (§1)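 Compound at 50 μg/mL in cell-free PBS pH 7.4, or nonreplicating medium pH 5.0 (BSA, tyloxapol, lysine, pantothenate omitted) with or without 0.5 mM NaNO2. Poorly soluble compounds at 5 μg/mL in 50:50 acetonitrile mixtures, pH readjusted to 5.0.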

[4] = Stability of compound in pH 2 solution assessed as parent compound remaining incubated for 4 hrs at 37 degC; type: physicochemical; conditions: read-out: Stability
Method in brief: (§2)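 Percent parent compound remaining after 4 h incubation at 37 °C at the stated pH.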

[5] = Stability of compound in pH 7 solution assessed as parent compound remaining incubated for 4 hrs at 37 degC; type: physicochemical
[6] = Stability of compound in pH 12 solution assessed as parent compound remaining incubated for 4 hrs at 37 degC; type: physicochemical; conditions: read-out: Stability; method in brief: as §2
[7] = Solubility of compound in pH 7.4 solution measured after shaking for 4 hrs; type: physicochemical
Method in brief: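 Solubility at pH 7.4 determined after shaking at room temperature for 4 h.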

[8] = Permeability of compound by PAMPA; type: ADME; conditions: read-out: permeability
Method in brief: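 PAMPA membrane permeability by a contract lab; reported as mean Pe (10^-6 cm/s) and log Pe.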

[9] = Stability in mouse liver microsomes assessed as compound metabolism up to 60 mins; type: ADME, Microsome; conditions: 1 h
Method in brief: (§3)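 Mouse and human liver microsomal stability run by a contract lab in triplicate.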

[10] = Half life in mouse liver microsomes; type: ADME, Microsome; method in brief: as §3
[11] = Half life in human liver microsomes; type: ADME, Microsome; method in brief: as §3
[12] = Intrinsic clearance in human liver microsomes assessed per mg protein measured up to 60 mins; type: ADME, Microsome; conditions: 1 h; method in brief: as §3
[13] = Stability in CD-1 mouse plasma assessed as drug transformation at 1 ug/ml measured at <5 mins by LC-MS analysis; type: ADME, cell-free
[14] = Half life in human plasma at 1 ug/ml by LC-MS analysis; type: ADME, cell-free
[15] = tested on: Mycobacterium tuberculosis; test: Bactericidal activity against wild-type non-replicating Mycobacterium tuberculosis H37Rv assessed as log reduction in CFU incubated for 7 days measured at OD580 = 0.1 in presence of 0.5 mM NaNO2 by charcoal agar resazurin assay; type: functional, organism-based
Method in brief: (§4)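 Nonreplicating wild-type H37Rv at OD580 0.1 or 0.01 treated 7 days with or without 0.5 mM NaNO2. 10 μL spotted onto 7H11-OADC-charcoal agar and incubated 7–10 days at 37 °C. Developed with Alamar blue:Tween80 1:1 for 1 h; fluorescence read at ex 530/em 590. Complete loss of fluorescence taken as ≥2–3 log10 CFU reduction.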

Escherichia coli = test: Antibacterial activity against replicating Escherichia coli measured at OD580 = 0.01; type: functional
Method in brief: (§5)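 Replicating organisms in the paper's earlier-described bacteriologic medium; 200 μL of cells at OD580 0.01 exposed to DMSO vehicle or drug in 96-well plates; growth read by optical density.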

Pseudomonas aeruginosa = test: Antibacterial activity against replicating Pseudomonas aeruginosa measured at OD580 = 0.01; type: functional; method in brief: as §5
Staphylococcus aureus = test: Antibacterial activity against replicating Staphylococcus aureus measured at OD580 = 0.01; type: functional; method in brief: as §5
[16] = tested on: Mycolicibacterium smegmatis; test: Antibacterial activity against replicating Mycobacterium smegmatis measured at OD580 = 0.01; type: functional; method in brief: as §5
Candida albicans = test: Antifungal activity against replicating Candida albicans measured at OD580 = 0.01; type: functional; method in brief: as §5
[17] = tested on: Mycobacterium tuberculosis; test: Bactericidal activity against wild-type non-replicating Mycobacterium tuberculosis H37Rv assessed as log reduction in CFU at 0.7 to 0.8 ug/ml incubated for 7 days measured at OD580 = 0.01 by charcoal agar resazurin assay; type: functional
Method in brief: (§6)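 Nonreplicating wild-type H37Rv at OD580 0.01 exposed to compound for 7 days. Survivors serially diluted in PBS-tyloxapol and plated on 7H11-OADC agar; colonies counted at ~3 weeks. Limit of detection 1 colony from 10 μL undiluted sample; triplicates, one of two experiments.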

[18] = tested on: Mycobacterium tuberculosis; test: Bactericidal activity against wild-type non-replicating Mycobacterium tuberculosis H37Rv assessed as log reduction in CFU at 3 to 10 ug/ml incubated for 7 days measured at OD580 = 0.01 by charcoal agar resazurin assay; type: functional; method in brief: as §6
[19] = tested on: Mycobacterium tuberculosis; test: Bactericidal activity against wild-type non-replicating Mycobacterium tuberculosis H37Rv assessed as drug tolerance development at 3 to 10 ug/ml incubated for 7 days measured at OD580 = 0.01 by charcoal agar resazurin assay; type: functional, organism-based
[20] = tested on: Mycobacterium tuberculosis; test: Bactericidal activity against wild-type non-replicating Mycobacterium tuberculosis H37Rv assessed as log reduction in CFU incubated for 7 days measured at OD580 = 0.01 in presence of 0.5 mM NaNO2 by charcoal agar resazurin assay; type: functional, organism-based; method in brief: as §4
[21] = tested on: Mycobacterium tuberculosis; test: Bactericidal activity against wild-type non-replicating Mycobacterium tuberculosis H37Rv incubated for 7 days measured at OD580 = 0.01 in absence of NaNO2 by charcoal agar resazurin assay; type: functional, organism-based; method in brief: as §4
BMDM [22] = test: Cytotoxicity against C57BL6 mouse primary BMDM infected with wild-type non-replicating Mycobacterium tuberculosis H37Rv assessed as cell morphological changes at 100 ug/ml after 3 days; type: cell-based; conditions: 72 h
Method in brief: (§7)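 Bone marrow macrophages (~1×10^5) from 8-week female C57Bl6 mice grown in DMEM/10% FBS/10% L-cell medium, with or without 50 ng/mL mouse IFNγ. Infected with H37Rv at MOI 1–5 for 4 h, washed, then given 100 μg/mL compound in 1% DMSO for 3 or 4 days. Lysed in 0.5% Triton X-100, CFU counted on 7H11-OADC agar; morphology observed.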

[23] = tested on: Mycobacterium tuberculosis; test: Bactericidal activity against wild-type non-replicating Mycobacterium tuberculosis H37Rv infected in recombinant mouse IFN-gamma stimulated C57BL6 mouse primary BMDM assessed as log reduction in CFU at 100 ug/ml incubated for 3 days by charcoal agar resazurin assay; type: functional; method in brief: as §7
[24] = Stability in pH 7.4 phosphate buffer solution assessed as parent compound remaining at 5 to 50 ug/ml at 37 degC measured every 12 hrs up to 144 hrs by LC-MS analysis; type: physicochemical; method in brief: as §1
[25] = Stability in pH 5 non-replicating medium assessed as parent compound remaining at 5 to 50 ug/ml at 37 degC measured every 12 hrs up to 144 hrs by LC-MS analysis; type: physicochemical; conditions: buffer; method in brief: as §1
[26] = tested on: Mycobacterium tuberculosis; test: Bactericidal activity against wild-type non-replicating Mycobacterium tuberculosis H37Rv assessed as reduction in CFU at 0.1 to 100 ug/ml incubated for 7 days measured at OD580 = 0.01 in presence of beta-lactamase inhibitor clavulanate by charcoal agar resazurin assay; type: functional, organism-based
[27] = tested on: Mycobacterium tuberculosis; test: Bactericidal activity against wild-type replicating Mycobacterium tuberculosis H37Rv assessed as reduction in CFU in presence of beta-lactamase inhibitor clavulanate; type: functional, organism-based
[28] = tested on: Mycobacterium tuberculosis; test: Bactericidal activity against wild-type non-replicating Mycobacterium tuberculosis H37Rv at 1 to 100 ug/ml incubated for 7 days measured at OD580 = 0.1 in presence of 0.06 to 1 mM NaNO2; type: functional, organism-based
Method in brief: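 Wild-type H37Rv resuspended at OD580 0.1 in nonreplicating medium with NaNO2 at 0–1 mM, one plate per nitrite level. Exposed to compound for 7 days, then standard outgrowth assay to estimate survivors.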

[29] = tested on: Mycobacterium tuberculosis; test: Bactericidal activity against wild-type non-replicating Mycobacterium tuberculosis H37Rv infected in recombinant mouse IFN-gamma stimulated C57BL6 mouse primary BMDM assessed as log reduction in CFU at 100 ug/ml incubated for 4 days by charcoal agar resazurin assay; type: functional; method in brief: as §7
BMDM [30] = test: Cytotoxicity against C57BL6 mouse primary BMDM infected with wild-type non-replicating Mycobacterium tuberculosis H37Rv assessed as cell morphological changes at 100 ug/ml after 4 days; type: cell-based; conditions: 96 h; method in brief: as §7

SMILES	CC50 at 48 h [2]	Stability [3]	remaining at 4 h [4]	remaining at 4 h [6]	solubility at 4 h [7]	Papp [8]	Stability [9]	t1/2 [10]	t1/2 [11]	CLH [12]	Stability [13]	t1/2 [14]	Activity [15]	MIC90 (Escherichia coli)	MIC90 (Pseudomonas aeruginosa)	MIC90 (Staphylococcus aureus)	MIC90 [16]	MIC90 (Candida albicans)	Activity [17]	LCK [18]	also measured
O=C(O)[C@H]1/C(=C/CO)O[C@@H]2CC(=O)N21 [CLAVULANIC ACID]	–	–	–	–	–	–	–	–	–	–	–	–	–	–	–	–	–	–	–	–	fold change (FC) [1]: 4
CC1=C(c2nc(C)no2)N2C(=O)[C@@H](NC(=O)COc3ccccc3)[C@H]2SC1	> 100 µg/mL	Stable	100 to 102%	0%	83.7 to 84 µM (≈ 32.3 to 32.5 µg/mL)	13.4 ×10⁻⁶ cm/s	Unstable	< 5 min	1.27 h	9.13 µL/min	Unstable	2 to 3 h	Dose-dependent effect	> 100 µg/mL	> 100 µg/mL	> 100 µg/mL	> 100 µg/mL	> 100 µg/mL	2 deltalog10CFU/ml	>=3.4	remaining at 4 h ([5]; pH 7 solution, pH 7, read-out: Stability): 101%; Activity [19]: Active; Activity [20]: Dose-dependent effect; Activity [21]: Active; Activity (BMDM [22]): Non-Toxic; Activity [23]: 1 - 2 deltalog10CFU/ml
CCCOC(=O)C1=C(C)CS[C@@H]2[C@H](NC(=O)COc3ccccc3)C(=O)N12	75.7 to 100 µg/mL (≈ 194 to 256 µM)	100%	100 to 110%	0%	22.7 to 23 µM (≈ 8.86 to 8.98 µg/mL)	7.28 ×10⁻⁶ cm/s	Unstable	< 5 min	1.44 h	8.07 µL/min	Unstable	2 to 3 h	Dose-dependent effect	> 100 µg/mL	> 100 µg/mL	> 100 µg/mL	> 100 µg/mL	> 100 µg/mL	2 deltalog10CFU/ml	>=3.4	Stability [24]: 80%; Stability [25]: 100%; Stability ([5]; buffer, pH 7, 4 h): 133%; Activity [19]: Active; Activity [26]: Active; Activity [27]: inactive; Activity [28]: Active; Activity [20]: Dose-dependent effect; Activity [21]: Active; Activity [29]: 1 - 2 deltalog10CFU/ml; Activity (BMDM [30]): Non-Toxic
